Reference: ChEMBL document CHEMBL1154609, “Synthesis and antibacterial activity of isothiazolyl oxazolidinones and analogous 3(2H)-isothiazolones” (Eur J Med Chem, 2010)
Values after ≈ are worked out from the molar mass of the structure shown.

Tests used:
Pseudomonas aeruginosa = assay: Antibacterial activity against Pseudomonas aeruginosa ATCC 9027 after 18 hrs by agar dilution method; details: ATCC 9027, 18 h
Staphylococcus aureus [1] = assay: Antibacterial activity against Staphylococcus aureus ATCC 29737 after 18 hrs by agar dilution method; type: functional; details: ATCC 29737, 18 h
Outline: (§1)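 Agar dilution on Mueller Hinton agar; inoculum about 10^6 CFU/mL applied to plates with twofold serial dilutions of compound in distilled water, 0.01 to 100 μg/mL; 37 °C, 18 h. DMSO-supplemented medium at matching dilution run as solvent control. MIC = lowest concentration giving no visible growth on the plate.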

[2] = tested on: Staphylococcus epidermidis; assay: Antibacterial activity against Staphylococcus epidermidis ATCC 12229 after 18 hrs by agar dilution method; type: functional; details: ATCC 12229, 18 h
Outline: as §1

Escherichia coli = assay: Antibacterial activity against Escherichia coli ATCC 8739 after 18 hrs by agar dilution method; type: functional; details: ATCC 8739, 18 h
Outline: as §1

Salmonella typhimurium = assay: Antibacterial activity against Salmonella Typhimurium ATCC 1639 after 18 hrs by agar dilution method; type: functional, Salmonella enterica subsp. enterica serovar Typhimurium; details: Salmonella enterica, ATCC 1639, 18 h
Outline: as §1

[3] = Cytotoxicity against mouse NIH/3T3 cells after 24 hrs by MTT assay; type: cell-based; details: NIH3T3, 24 h
Outline: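 NIH/3T3 normal mouse fibroblasts exposed to compounds for 24 h; viability read by MTT colorimetric assay.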

Staphylococcus aureus [4] = assay: Antibacterial activity against methicillin-resistant Staphylococcus aureus isolate 2 after 18 hrs by agar dilution method; type: functional; details: isolate 2, 18 h
Outline: (§2)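 Agar dilution on Mueller Hinton agar. Inoculum about 10^6 CFU/mL applied to plates holding two-fold serial dilutions of compound in distilled water, 0.01 to 100 μg/mL. Incubated 37 °C for 18 h. DMSO solvent control included. MIC taken as the lowest concentration giving no visible growth on the plate.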

Staphylococcus aureus [5] = assay: Antibacterial activity against methicillin-resistant Staphylococcus aureus isolate 1 after 18 hrs by agar dilution method; type: functional; details: isolate 1, 18 h
Outline: as §2

Compound	MIC (Pseudomonas aeruginosa) [µg/mL]	MIC (Staphylococcus aureus [1]) [µg/mL]	MIC [2] [µg/mL]	MIC (Escherichia coli) [µg/mL]	MIC (Salmonella typhimurium) [µg/mL]	IC50 [3] [µg/mL]	MIC (Staphylococcus aureus [4]) [µg/mL]	MIC (Staphylococcus aureus [5]) [µg/mL]
O=C1OC(Cn2sccc2=O)CN1Cc1ccccc1 (configuration not stated)	12.5 (≈ 43.1 µM)	0.5 (≈ 1.72 µM)	0.5 (≈ 1.72 µM)	12.5 (≈ 43.1 µM)	12.5 (≈ 43.1 µM)	273 (≈ 940 µM)	12.5 (≈ 43.1 µM)	8 (≈ 27.6 µM)
O=C1OC(Cn2sccc2=O)CN1c1ccc(N2CCOCC2)c(F)c1 (configuration not stated)	12.5 (≈ 32.9 µM)	6 (≈ 15.8 µM)	12.5 (≈ 32.9 µM)	25 (≈ 65.9 µM)	12.5 (≈ 32.9 µM)	–	–	–
O=C1OC(Cn2sccc2=O)CN1c1ccccc1 (configuration not stated)	0.01 (≈ 0.0362 µM)	0.75 (≈ 2.71 µM)	0.75 (≈ 2.71 µM)	0.01 (≈ 0.0362 µM)	0.01 (≈ 0.0362 µM)	162 (≈ 586 µM)	10 (≈ 36.2 µM)	6 (≈ 21.7 µM)
O=c1cc(Cl)sn1Cc1ccccc1	25 (≈ 111 µM)	0.5 (≈ 2.22 µM)	0.5 (≈ 2.22 µM)	0.5 (≈ 2.22 µM)	12.5 (≈ 55.4 µM)	–	–	–
CN[C@H](CC(C)C)C(=O)N[C@H]1C(=O)N[C@@H](CC(N)=O)C(=O)N[C@H]2C(=O)N[C@H]3C(=O)N[C@H](C(=O)N[C@H](C(=O)O)c4cc(O)cc(O)c4-c4cc3ccc4O)[C@H](O)c3ccc(c(Cl)c3)Oc3cc2cc(c3O[C@@H]2O[C@H](CO)[C@@H](O)[C@H](O)[C@H]2O[C@H]2C[C@](C)(N)[C@H](O)[C@H](C)O2)Oc2ccc(cc2Cl)[C@H]1O [VANCOMYCIN]	> 100	0.75 (≈ 0.518 µM)	0.75 (≈ 0.518 µM)	> 100	> 100	–	–	–
O=C1OC(Cn2sccc2=O)CN1c1ccc(F)cc1 (configuration not stated)	0.75 (≈ 2.55 µM)	0.75 (≈ 2.55 µM)	1.5 (≈ 5.1 µM)	0.75 (≈ 2.55 µM)	0.75 (≈ 2.55 µM)	174 (≈ 591 µM)	12.5 (≈ 42.5 µM)	10 (≈ 34 µM)
O=C1OC(Cn2sccc2=O)CN1c1ccc(C(F)(F)F)cc1 (configuration not stated)	100 (≈ 290 µM)	50 (≈ 145 µM)	100 (≈ 290 µM)	100 (≈ 290 µM)	100 (≈ 290 µM)	–	–	–
O=c1ccsn1-c1ccccc1	12.5 (≈ 70.5 µM)	3.25 (≈ 18.3 µM)	3.25 (≈ 18.3 µM)	12.5 (≈ 70.5 µM)	25 (≈ 141 µM)	–	–	–
O=C1OC(Cn2sccc2=O)CN1c1ccc(Cl)cc1 (configuration not stated)	25 (≈ 80.4 µM)	1.5 (≈ 4.83 µM)	1.5 (≈ 4.83 µM)	12.5 (≈ 40.2 µM)	12.5 (≈ 40.2 µM)	194 (≈ 624 µM)	12.5 (≈ 40.2 µM)	12.5 (≈ 40.2 µM)
COc1ccc(N2CC(Cn3sccc3=O)OC2=O)cc1 (configuration not stated)	100 (≈ 326 µM)	50 (≈ 163 µM)	50 (≈ 163 µM)	100 (≈ 326 µM)	100 (≈ 326 µM)	–	–	–
O=C(O)c1cn(C2CC2)c2cc(N3CCNCC3)c(F)cc2c1=O [CIPROFLOXACIN]	0.01 (≈ 0.0302 µM)	0.5 (≈ 1.51 µM)	1 (≈ 3.02 µM)	–	0.01 (≈ 0.0302 µM)	–	–	–
CC(=O)c1ccc(N2CC(Cn3sccc3=O)OC2=O)cc1 (configuration not stated)	100 (≈ 314 µM)	12.5 (≈ 39.3 µM)	25 (≈ 78.5 µM)	50 (≈ 157 µM)	50 (≈ 157 µM)	–	–	–
CC(=O)c1ccc(-n2sc(Cl)cc2=O)cc1	12.5 (≈ 49.3 µM)	12.5 (≈ 49.3 µM)	12.5 (≈ 49.3 µM)	12.5 (≈ 49.3 µM)	25 (≈ 98.5 µM)	–	–	–
CC(=O)NC[C@H]1CN(c2ccc(N3CCOCC3)c(F)c2)C(=O)O1 [LINEZOLID]	> 100	–	0.03 (≈ 0.0889 µM)	> 100	> 100	465 (≈ 1380 µM)	–	2 (≈ 5.93 µM)
O=c1cc(Cl)sn1-c1ccc(N2CCOCC2)c(F)c1	12.5 (≈ 39.7 µM)	10 (≈ 31.8 µM)	10 (≈ 31.8 µM)	25 (≈ 79.4 µM)	25 (≈ 79.4 µM)	–	–	–

Second part, led by results:

MIC (Pseudomonas aeruginosa) [µg/mL]	MIC (Staphylococcus aureus [1]) [µg/mL]	MIC [2] [µg/mL]	MIC (Escherichia coli) [µg/mL]	MIC (Salmonella typhimurium) [µg/mL]	Compound	IC50 [3] [µg/mL]	MIC (Staphylococcus aureus [4]) [µg/mL]	MIC (Staphylococcus aureus [5]) [µg/mL]
0.6 (≈ 2.44 µM)	0.1 (≈ 0.406 µM)	0.1 (≈ 0.406 µM)	0.3 (≈ 1.22 µM)	0.3 (≈ 1.22 µM)	O=c1cc(Cl)sn1-c1ccc(Cl)cc1	–	–	–
12.5 (≈ 50.8 µM)	6 (≈ 24.4 µM)	10 (≈ 40.6 µM)	12.5 (≈ 50.8 µM)	12.5 (≈ 50.8 µM)	O=c1cc(Cl)sn1-c1cccc(Cl)c1	–	–	–
25 (≈ 131 µM)	25 (≈ 131 µM)	2 (≈ 10.5 µM)	25 (≈ 131 µM)	25 (≈ 131 µM)	Cc1ccc(-n2sccc2=O)cc1	–	–	–
1.25 (≈ 5.91 µM)	50 (≈ 236 µM)	0.3 (≈ 1.42 µM)	0.6 (≈ 2.83 µM)	0.3 (≈ 1.42 µM)	O=c1cc(Cl)sn1-c1ccccc1	–	–	–
25 (≈ 121 µM)	10 (≈ 48.2 µM)	3 (≈ 14.5 µM)	25 (≈ 121 µM)	12.5 (≈ 60.3 µM)	COc1ccc(-n2sccc2=O)cc1	–	–	–
12.5 (≈ 54.4 µM)	3 (≈ 13.1 µM)	3 (≈ 13.1 µM)	6 (≈ 26.1 µM)	6 (≈ 26.1 µM)	O=c1cc(Cl)sn1-c1ccc(F)cc1	–	–	–
0.01 (≈ 0.0443 µM)	5 (≈ 22.2 µM)	0.5 (≈ 2.22 µM)	5 (≈ 22.2 µM)	5 (≈ 22.2 µM)	Cc1ccc(-n2sc(Cl)cc2=O)cc1	–	–	–
0.1 (≈ 0.358 µM)	5 (≈ 17.9 µM)	5 (≈ 17.9 µM)	25 (≈ 89.4 µM)	12.5 (≈ 44.7 µM)	O=c1cc(Cl)sn1-c1ccc(C(F)(F)F)cc1	–	–	–
25 (≈ 86.1 µM)	25 (≈ 86.1 µM)	25 (≈ 86.1 µM)	25 (≈ 86.1 µM)	25 (≈ 86.1 µM)	Cc1ccc(N2CC(Cn3sccc3=O)OC2=O)cc1 (configuration not stated)	–	–	–
12.5 (≈ 64 µM)	1.5 (≈ 7.68 µM)	3 (≈ 15.4 µM)	6 (≈ 30.7 µM)	12.5 (≈ 64 µM)	O=c1ccsn1-c1ccc(F)cc1	–	–	–
12.5 (≈ 65.4 µM)	12.5 (≈ 65.4 µM)	6 (≈ 31.4 µM)	12.5 (≈ 65.4 µM)	12.5 (≈ 65.4 µM)	O=c1ccsn1Cc1ccccc1	–	–	–
25 (≈ 89.2 µM)	12.5 (≈ 44.6 µM)	10 (≈ 35.7 µM)	25 (≈ 89.2 µM)	25 (≈ 89.2 µM)	O=c1ccsn1-c1ccc(N2CCOCC2)c(F)c1	–	–	–
10 (≈ 47.2 µM)	3 (≈ 14.2 µM)	1.5 (≈ 7.09 µM)	10 (≈ 47.2 µM)	10 (≈ 47.2 µM)	O=c1ccsn1-c1ccc(Cl)cc1	–	–	–
25 (≈ 118 µM)	10 (≈ 47.2 µM)	12.5 (≈ 59.1 µM)	25 (≈ 118 µM)	25 (≈ 118 µM)	O=c1ccsn1-c1cccc(Cl)c1	–	–	–
12.5 (≈ 64 µM)	6 (≈ 30.7 µM)	3.25 (≈ 16.6 µM)	12.5 (≈ 64 µM)	12.5 (≈ 64 µM)	O=c1ccsn1-c1cccc(F)c1	–	–	–
100 (≈ 340 µM)	50 (≈ 170 µM)	100 (≈ 340 µM)	100 (≈ 340 µM)	100 (≈ 340 µM)	O=C1OC(Cn2sccc2=O)CN1c1cccc(F)c1 (configuration not stated)	–	–	–
12.5 (≈ 57 µM)	12.5 (≈ 57 µM)	12.5 (≈ 57 µM)	12.5 (≈ 57 µM)	12.5 (≈ 57 µM)	CC(=O)c1ccc(-n2sccc2=O)cc1	–	–	–
25 (≈ 102 µM)	25 (≈ 102 µM)	0.25 (≈ 1.02 µM)	25 (≈ 102 µM)	25 (≈ 102 µM)	O=c1ccsn1-c1ccc(C(F)(F)F)cc1	–	–	–
0.01 (≈ 0.0414 µM)	1.5 (≈ 6.21 µM)	0.25 (≈ 1.03 µM)	1.5 (≈ 6.21 µM)	1.5 (≈ 6.21 µM)	COc1ccc(-n2sc(Cl)cc2=O)cc1	–	–	–
12.5 (≈ 40.2 µM)	12.5 (≈ 40.2 µM)	12.5 (≈ 40.2 µM)	12.5 (≈ 40.2 µM)	12.5 (≈ 40.2 µM)	O=C1OC(Cn2sccc2=O)CN1c1cccc(Cl)c1 (configuration not stated)	–	–	–
